Laboratory results published in ChEMBL document CHEMBL1140904, “Synthesis and analysis of novel glycerolipids for the treatment of metabolic syndrome” (J Med Chem, 2009).

Assays:
Rattus norvegicus [1] = test: Effect on fatty acid composition in Wistar rat assessed as change in liver PUFA level at dose equivalent to 85 umol of tetradecylthioacetic acid, po after 6 days; type: functional
How it was run: (§1)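 Male Wistar rats were gavaged once daily for 6 days with compound in 0.5% CMC at 85 or 250 µmol TTA-equivalent per animal. Controls received palmitic acid. Liver was homogenized in 0.25 M sucrose/10 mM HEPES pH 7.4/1 mM EDTA at 0-4 °C. Lipids were extracted with chloroform:methanol 2:1 and spiked with 21:0 internal standard. Fatty acids were BF3-methanol transesterified and quantified as wt%. Values are mean ± SD, n=5.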

Rattus norvegicus [2] = test: Effect on fatty acid composition in Wistar rat assessed as change in liver LCPUFA, n-6 level at dose equivalent to 85 umol of tetradecylthioacetic acid, po after 6 days; type: functional; how it was run: as §1
Rattus norvegicus [3] = test: Effect on fatty acid composition in Wistar rat assessed as change in liver saturated fatty acid level at dose equivalent to 250 umol of tetradecylthioacetic acid, po after 6 days; type: functional; how it was run: as §1
Rattus norvegicus [4] = test: Effect on fatty acid composition in Wistar rat assessed as change in liver MUFA level at dose equivalent to 250 umol of tetradecylthioacetic acid, po after 6 days; type: functional; how it was run: as §1
Rattus norvegicus [5] = test: Effect on fatty acid composition in Wistar rat assessed as change in liver PUFA level at dose equivalent to 250 umol of tetradecylthioacetic acid, po after 6 days; type: functional; how it was run: as §1
Rattus norvegicus [6] = test: Effect on fatty acid composition in Wistar rat assessed as change in liver 18;2, n-6 level at dose equivalent to 250 umol of tetradecylthioacetic acid, po after 6 days; type: functional; how it was run: as §1
Rattus norvegicus [7] = test: Effect on fatty acid composition in Wistar rat assessed as change in plasma saturated fatty acid level at dose equivalent to 250 umol of tetradecylthioacetic acid, po after 6 days; type: functional
Rattus norvegicus [8] = test: Effect on fatty acid composition in Wistar rat assessed as change in plasma MUFA level at dose equivalent to 250 umol of tetradecylthioacetic acid, po after 6 days; type: functional
Rattus norvegicus [9] = test: Induction of PPAR-alpha-regulated fatty acyl-CoA oxidase activity in po dosed Wistar rat after 6 days; type: functional, organism-based
How it was run: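 Rats were dosed by gastric intubation for 6 days at 85 or 250 µmol TTA-equivalent in 0.5% CMC, with palmitic acid controls. Fatty acyl-CoA oxidase was measured in the liver postnuclear fraction by a coupled assay, following H2O2 production as the rise in dichlorofluorescein absorbance with palmitoyl-CoA. Mean ± SD, n=5.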

Rattus norvegicus [10] = test: Induction of PPAR-alpha-regulated CPT2 activity in po dosed Wistar rat after 6 days; type: functional, organism-based
How it was run: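 Wistar rats were dosed orally for 6 days (85 or 250 µmol TTA-equivalent in 0.5% CMC; palmitic acid controls). CPT-II activity was measured in the liver mitochondrial fraction, prepared from sucrose/HEPES pH 7.4/EDTA homogenate at 0-4 °C. Means ± SD from 5 rats per group.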

Rattus norvegicus [11] = test: Effect on fatty acid composition in Wistar rat assessed as change in plasma MUFA level at dose equivalent to 85 umol of tetradecylthioacetic acid, po after 6 days; type: functional
Rattus norvegicus [12] = test: Effect on fatty acid composition in Wistar rat assessed as change in plasma PUFA level at dose equivalent to 85 umol of tetradecylthioacetic acid, po after 6 days; type: functional

SMILES: CCCCCCCCCCCCCCSCC(=O)OC[C@H](COP(=O)([O-])OCC[N+](C)(C)C)OC(=O)CSCCCCCCCCCCCCCC [PHOSPHATIDYLCHOLINE]
- Activity (Rattus norvegicus [1]): 4.91%
- Activity (Rattus norvegicus [2]): 26.13%
- Activity (Rattus norvegicus [3]): 39.22%
- Activity (Rattus norvegicus [4]): 16.33%
- Activity (Rattus norvegicus [5]): 4.05%
- Activity (Rattus norvegicus [6]): 8.79%
- Activity (Rattus norvegicus [7]): 35.25%
- Activity (Rattus norvegicus [8]): 21.62%
- Activity (Rattus norvegicus [9]): Dose-dependent effect
- Activity (Rattus norvegicus [10]): Dose-dependent effect
- Activity (Rattus norvegicus [11]): 22.53%
- Activity (Rattus norvegicus [12]): 2.42%
